Laboratory results as given in ChEMBL document CHEMBL4689842, “EUbOPEN Chemogenomics Library wave 1” (2021).

System: HEK-293T
Experiment: Multiplex assay against HEK293T;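 on Population Tubulin-Different-Phenotype (%): share of the cells with healthy nuclei that show this phenotype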
Format: toxicity, cell-based
Conditions: human
Summary of the method: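 Per cents of healthy-nucleus cells form the tubulin, mitochondrial-mass and membrane-permeability phenotype values. Live cells were stained at seeding with Hoechst33342, BioTracker Green Microtubule Cytoskeleton Dye, MitoTracker Red and Annexin V Alexa Fluor 680. After compound addition they were imaged on a CQ1 microscope at 37°C and 5% CO2, and CellPathfinder machine-learning gating split them into Hoechst high-intensity objects or normal cells, normal cells into healthy, pyknosed or fragmented nuclei, and pyknosed cells into mitotic or apoptotic.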

[1] = 12 h, 1 µM, compound concentration 1 uM, replicate 1
[2] = 12 h, 1 µM, compound concentration 1 uM, replicate 2
[3] = 12 h, 10 µM, compound concentration 10 uM, replicate 1
[4] = 12 h, 10 µM, compound concentration 10 uM, replicate 2
[5] = 24 h, 1 µM, compound concentration 1 uM, replicate 1
[6] = 24 h, 1 µM, compound concentration 1 uM, replicate 2
[7] = 24 h, 10 µM, compound concentration 10 uM, replicate 1
[8] = 24 h, 10 µM, compound concentration 10 uM, replicate 2
[9] = 48 h, 1 µM, compound concentration 1 uM, replicate 1
[10] = 48 h, 1 µM, compound concentration 1 uM, replicate 2
[11] = 48 h, 10 µM, compound concentration 10 uM, replicate 1
[12] = 48 h, 10 µM, compound concentration 10 uM, replicate 2

Q: Which results are given for `CN(C)C(=O)C(CCN1CCC(O)(c2ccc(Cl)cc2)CC1)(c1ccccc1)c1ccccc1.Cl` [LOPERAMIDE HYDROCHLORIDE]?
A: Population Apoptotic (%) [1]: 70%; Population Fragmented Nuclei (%) [1]: 10%; Population Healthy Nuclei (%) [1]: 37%; Population Hoechst High Intensity Objects (%) [1]: 16%; Population Membrane Permeable-Phenotype (%) [1]: 2%; Population Mitochondria Different-Phenotype (%) [1]: 92%; Population Mitotic Cells (%) [1]: 29%; Population Normal (%) [1]: 83%; Population Pyknosed Nuclei (%) [1]: 51%; Population Tubulin-Different-Phenotype (%) [1]: 83%; Total Cell Count [1]: 254; Population Apoptotic (%) [2]: 56%; Population Fragmented Nuclei (%) [2]: 4%; Population Healthy Nuclei (%) [2]: 30%; Population Hoechst High Intensity Objects (%) [2]: 0%; Population Membrane Permeable-Phenotype (%) [2]: 6%; Population Mitochondria Different-Phenotype (%) [2]: 95%; Population Mitotic Cells (%) [2]: 43%; Population Normal (%) [2]: 99%; Population Pyknosed Nuclei (%) [2]: 65%; Population Tubulin-Different-Phenotype (%) [2]: 85%; Total Cell Count [2]: 208; Population Apoptotic (%) [3]: 91%; Population Fragmented Nuclei (%) [3]: 10%; Population Healthy Nuclei (%) [3]: 7%; Population Hoechst High Intensity Objects (%) [3]: 20%; Population Membrane Permeable-Phenotype (%) [3]: 0%; Population Mitochondria Different-Phenotype (%) [3]: 100%; Population Mitotic Cells (%) [3]: 8%; Population Normal (%) [3]: 79%; Population Pyknosed Nuclei (%) [3]: 82%; Population Tubulin-Different-Phenotype (%) [3]: 86%; Total Cell Count [3]: 258; Population Apoptotic (%) [4]: 98%; Population Fragmented Nuclei (%) [4]: 6%; Population Hoechst High Intensity Objects (%) [4]: 15%; Population Mitotic Cells (%) [4]: 1%; Population Normal (%) [4]: 84%; Population Pyknosed Nuclei (%) [4]: 86%; Population Tubulin-Different-Phenotype (%) [4]: 70%; Total Cell Count [4]: 158; Population Apoptotic (%) [5]: 73%; Population Fragmented Nuclei (%) [5]: 11%; Population Healthy Nuclei (%) [5]: 35%; Population Hoechst High Intensity Objects (%) [5]: 16%; Population Membrane Permeable-Phenotype (%) [5]: 1%; Population Mitochondria Different-Phenotype (%) [5]: 90%; Population Mitotic Cells (%) [5]: 26%; Population Normal (%) [5]: 83%; Population Pyknosed Nuclei (%) [5]: 53%; Population Tubulin-Different-Phenotype (%) [5]: 80%; Total Cell Count [5]: 259; Population Apoptotic (%) [6]: 65%; Population Fragmented Nuclei (%) [6]: 3%; Population Healthy Nuclei (%) [6]: 48%; Population Hoechst High Intensity Objects (%) [6]: 0%; Population Membrane Permeable-Phenotype (%) [6]: 3%; Population Mitochondria Different-Phenotype (%) [6]: 94%; Population Mitotic Cells (%) [6]: 34%; Population Normal (%) [6]: 99%; Population Pyknosed Nuclei (%) [6]: 47%; Population Tubulin-Different-Phenotype (%) [6]: 89%; Total Cell Count [6]: 242; Population Apoptotic (%) [7]: 88%; Population Fragmented Nuclei (%) [7]: 16%; Population Healthy Nuclei (%) [7]: 8%; Population Hoechst High Intensity Objects (%) [7]: 23%; Population Membrane Permeable-Phenotype (%) [7]: 0%; Population Mitochondria Different-Phenotype (%) [7]: 100%; Population Mitotic Cells (%) [7]: 11%; Population Normal (%) [7]: 76%; Population Pyknosed Nuclei (%) [7]: 75%; Population Tubulin-Different-Phenotype (%) [7]: 73%; Total Cell Count [7]: 297; Population Apoptotic (%) [8]: 96%; Population Fragmented Nuclei (%) [8]: 7%; Population Hoechst High Intensity Objects (%) [8]: 12%; Population Mitochondria Different-Phenotype (%) [8]: 91%; Population Mitotic Cells (%) [8]: 3%; Population Normal (%) [8]: 87%; Population Pyknosed Nuclei (%) [8]: 84%; Population Tubulin-Different-Phenotype (%) [8]: 75%; Total Cell Count [8]: 162; Population Apoptotic (%) [9]: 75%; Population Fragmented Nuclei (%) [9]: 16%; Population Healthy Nuclei (%) [9]: 45%; Population Hoechst High Intensity Objects (%) [9]: 16%; Population Membrane Permeable-Phenotype (%) [9]: 0%; Population Mitochondria Different-Phenotype (%) [9]: 86%; Population Mitotic Cells (%) [9]: 24%; Population Normal (%) [9]: 83%; Population Pyknosed Nuclei (%) [9]: 37%; Population Tubulin-Different-Phenotype (%) [9]: 80%; Total Cell Count [9]: 322; Population Apoptotic (%) [10]: 71%; Population Fragmented Nuclei (%) [10]: 6%; Population Healthy Nuclei (%) [10]: 69%; Population Hoechst High Intensity Objects (%) [10]: 3%; Population Membrane Permeable-Phenotype (%) [10]: 1%; Population Mitochondria Different-Phenotype (%) [10]: 83%; Population Mitotic Cells (%) [10]: 28%; Population Normal (%) [10]: 96%; Population Pyknosed Nuclei (%) [10]: 23%; Population Tubulin-Different-Phenotype (%) [10]: 89%; Total Cell Count [10]: 305; Population Apoptotic (%) [11]: 85%; Population Fragmented Nuclei (%) [11]: 25%; Population Healthy Nuclei (%) [11]: 0%; Population Hoechst High Intensity Objects (%) [11]: 24%; Population Membrane Permeable-Phenotype (%) [11]: 0%; Population Mitochondria Different-Phenotype (%) [11]: 100%; Population Mitotic Cells (%) [11]: 14%; Population Normal (%) [11]: 75%; Population Pyknosed Nuclei (%) [11]: 73%; Population Tubulin-Different-Phenotype (%) [11]: 0%; Total Cell Count [11]: 315; Population Apoptotic (%) [12]: 98%; Population Fragmented Nuclei (%) [12]: 9%; Population Healthy Nuclei (%) [12]: 7%; Population Hoechst High Intensity Objects (%) [12]: 19%; Population Mitochondria Different-Phenotype (%) [12]: 90%; Population Mitotic Cells (%) [12]: 1%; Population Normal (%) [12]: 80%; Population Pyknosed Nuclei (%) [12]: 82%; Population Tubulin-Different-Phenotype (%) [12]: 72%; Total Cell Count [12]: 181
